PDI turbidity: inhibitors of human protein disulfide isomerase; actives 0.052% (n = 350,000); AID 588391; P07237; inhibition, % at 10 µM; PDI insulin aggregation turbidity, A650, 90 min;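 active = mean inhibition across replicates of 30% or more, whatever share of single replicates reach that level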
ERp5 inh: inhibitors of human ERp5; Q15084; ERp5 insulin aggregation, absorbance 650 nm, 90 min; inhibition, % at 9.99 µM; actives 0.05% (n = 350,000);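 active = mean replicate inhibition above about 25%, with every replicate also reaching it, limit read from the data, passing the limit was not always enough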
SIRT5 inh: sirtuin-5 (human) deacylase inhibition. inhibition, % at 15 µM. actives 1.1% (n = 330,000). Purified SirT5, succinyl-peptide AMC, trypsin-coupled fluorescence; in the data active = inhibition above about 15%
Target sequence (Q9NXA8 whole entry, looked up): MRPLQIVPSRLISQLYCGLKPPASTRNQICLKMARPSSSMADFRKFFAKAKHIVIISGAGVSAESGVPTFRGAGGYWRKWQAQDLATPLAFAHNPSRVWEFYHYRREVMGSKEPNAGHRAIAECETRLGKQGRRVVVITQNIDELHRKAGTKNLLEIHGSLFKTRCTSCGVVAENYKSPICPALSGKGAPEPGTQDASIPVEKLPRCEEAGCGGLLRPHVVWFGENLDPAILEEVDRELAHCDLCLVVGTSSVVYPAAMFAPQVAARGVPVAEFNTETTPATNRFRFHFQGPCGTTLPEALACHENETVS
INS-1E GSIS act: GLuc luminescence reporter in INS-1E cells, primary screen for activators of glucose-dependent secretion of insulin. INS-1E GLuc reporter insulin secretion, 2-3 h. activation, % at 16.6 µM. actives 0.61% (n = 370,000). AID 743287;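 active = lowest replicate activation of at least 40%, so every replicate reaches that level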;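 also: 0% = median of neutral control wells and 100% = median of IBMX positive control wells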
S100A4 MyoIIA: S100A4-myosin IIA interaction inhibition; P26447; S100A4/TAMRA-MyoIIA peptide fluorescence polarization; inhibition, % at 10.7 µM; actives 0.14% (n = 360,000); AID 652163;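 active = mean inhibition of at least 70% across replicates, with every replicate also reaching that level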
Target sequence (P26447 whole entry, looked up): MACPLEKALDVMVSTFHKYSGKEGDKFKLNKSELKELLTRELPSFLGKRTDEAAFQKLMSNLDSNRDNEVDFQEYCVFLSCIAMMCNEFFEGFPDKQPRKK
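Compound dosing: one dose per compound; test system: human S100A4 monomer with TAMRA-labelled myosin IIA peptide; probe or stimulus: TAMRA-labelled myosin IIA heavy-chain peptide probe, 5 nM; medium: HEPES buffer with Ca2+, pH 7.2; schedule: 5 min incubation before reading; benchmarks: neutral control DMSO, positive control TFP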
Numbers without * were called inactive; nt = no result shown; ! = not active in a repeat. This is a sample that favours compounds with a hit; in the whole collection about 1.5% have one here.

SMILES	PDI turbidity	ERp5 inh	SIRT5 inh	INS-1E GSIS act	S100A4 MyoIIA
C=CCN1[C@@H]2CN(S(C)(=O)=O)C[C@H]1C2c1ccccc1 (some centres undefined)	nt	nt	nt	1	nt
O=C(N/N=C/c1c(O)n(Cc2ccccc2)c(=O)[nH]c1=O)c1ccccc1O	-1	nt	nt	-2	nt
O=C1NC(=S)NC(=O)C1=Cc1cccn1-c1ccc(O)cc1	3	4	53*	5	-4
CN(C)c1ccc(/C=C2/C(=O)NC(=O)N(Cc3ccco3)C2=O)cc1	1	12	31*	nt	-43
C=CCSc1nc2c(c(-c3ccsc3)c1C#N)CN(C)CC2	-2	8	0	46*	0
C=CCN1[C@@H]2CN(C(=O)NC(C)C)C[C@H]1C2c1ccc(Br)cc1 (some centres undefined)	nt	nt	nt	0	nt
O=C(Cc1cccnc1)N1CCCCN2[C@@H](CO)[C@@H](c3ccc(C#CC4(O)CCCC4)cc3)[C@@H]2C1	nt	-1	-1	22	98*
COc1cccc(N2C(=O)NC(=O)/C(=C/c3ccc4c(c3)Cc3ccccc3-4)C2=O)c1	4	5	-2	2	6
COc1ccc(C#Cc2ccc([C@H]3[C@@H](CO)N4CCCCN(C(=O)Cc5ccncc5)C[C@@H]34)cc2)cc1	nt	0	-1	21	-12
Clc1ccc(COC(Cn2ccnc2)c2ccc(Cl)cc2Cl)c(Cl)c1 (centres undefined)	-8	4	-2	49*!	1
CSC(=Nc1ccccc1)c1c(O)n(C)c(=O)n(C)c1=O	-3	-1	19*	1	-13
CN(C)[C@@H]1C(=O)C(C(N)=O)=C(O)[C@@]2(O)C(=O)C3=C(O)c4c(O)cccc4[C@@](C)(O)C3C[C@@H]12 (some centres undefined)	-3	-1	20*	nt	4
C=Cc1ccc(Cn2c(C(=O)O)c(C=O)c3ccccc32)cc1	-4	-7	17*	7	-15
CCN(CC)c1ccc(N=Cc2c(O)n(Cc3ccccc3)c(=O)[nH]c2=O)cc1	0	nt	nt	41*	nt
Cc1ccc(-n2c(C)nc3ccccc3c2=O)cc1C	-3	-6	-1	9	0
COc1ccc(N2C(=O)NC(=O)/C(=C/c3ccc([N+](=O)[O-])s3)C2=O)cc1	2	2	16*	-28	-80
Fc1ccc(CN2CC3NC(C2)C3c2ccc(Br)cc2)cc1 (centres undefined)	nt	nt	nt	10	nt
O=Cc1c(C(=O)O)n(Cc2ccccc2Cl)c2ccccc12	2	5	2	nt	-30
O=c1[nH]c2cc(Cl)ccc2n1C1CCN(Cc2ccc(-c3nc4ccc(F)cc4nc3-c3ccccc3)cc2)CC1	nt	1	1	-17	9
CC(=NC(C)c1ccccc1)c1c(O)[nH]c(=O)[nH]c1=O (centres undefined)	-1	nt	nt	104*	nt
COC(=O)[C@H]1[C@H](CO)[C@H]2Cn3c(cccc3=O)[C@@H]1N2C(=O)C1CCC1	nt	3	8	nt	-2
CSc1ncc(Br)c(N2CC2)n1	1	-8	nt	42*	1
CN(C)[C@@H]1C(=O)C(C(N)=O)=C(O)[C@@]2(O)C(=O)C3=C(O)c4c(O)ccc(Cl)c4[C@@](C)(O)[C@H]3C[C@@H]12	nt	6	3	1	-7
CC(C)c1cc(Br)c(NC(=O)Nc2cccnc2)c(Br)c1	-19	1	-10	115*	-4
CCC(=O)N1[C@@H]2c3ccc(C4=CCCC4)c(=O)n3C[C@H]1[C@H](CO)[C@H]2C(=O)OC	nt	-4	-12	3	5
SMILES	PDI turbidity	ERp5 inh	SIRT5 inh	INS-1E GSIS act	S100A4 MyoIIA
CC(C)N1C(=O)/C(=C/C=C/c2ccco2)C(=O)N(Cc2ccco2)C1=O	5	nt	nt	-34	nt
COc1ccc(CC2c3cc(OC)c(OC)cc3CCN2C)cc1O (centres undefined)	-1	1	3	43*	-4
O=C(c1cccc2ccccc12)C1CCCN(Cc2ccon2)C1 (centres undefined)	9	3	1	40*	-1
COc1ccc(N2C(=O)NC(=O)/C(=C\c3ccc([N+](=O)[O-])s3)C2=O)cc1	0	-3	20*	-9	-30
CSc1nc(Cl)c(Br)c(N2CC2)n1	1	4	-2	8	5
CCC(=O)C(CCN1CCOCC1)(c1ccccc1)c1ccccc1	-14	-2	-3	-1	2
COC(=O)[C@@H]1[C@@H](CO)[C@@H]2Cn3c(ccc(C4=CCCCC4)c3=O)[C@H]1N2Cc1ccccc1OC	nt	2	-12	-4	-5
COc1cccc(N2C(=O)NC(=O)/C(=C/c3ccc([N+](=O)[O-])s3)C2=O)c1	11	-1	15*	-10	-135
COc1ccc(C(O)(c2cncnc2)C2CC2)cc1 (centres undefined)	nt	-5	11	nt	7
CN1CCc2nc(SCc3ccccc3Br)c(C#N)cc2C1	13	4	0	-9	-13
Cc1cccc2nc(-c3ccccc3)c(-c3ccc(CN4CCC(n5c(=O)[nH]c6cc(Cl)ccc65)CC4)cc3)nc12	nt	-1	-4	42*	-9
COc1cccc(-c2ccc3n(c2=O)C[C@H]2[C@H](CO)[C@@H](C(=O)O)[C@@H]3N2Cc2ccccc2F)c1	nt	nt	nt	-1	nt
CC=Cc1ccc2n(c1=O)C[C@@H]1[C@@H](CO)[C@H](C(=O)O)[C@H]2N1S(=O)(=O)c1ccccc1F (mixture of isomers)	nt	1	-2	9	28
CC(C)[N+](C)(CCC(C(N)=O)(c1ccccc1)c1ccccc1)C(C)C	-2	1	-4	48*	-2
COc1ccc(OC(=O)N(C)C[C@H]2OCc3cnnn3CCCC(=O)N([C@@H](C)CO)C[C@H]2C)cc1	4	0	15*!	5	-4
COc1ccc(C#Cc2ccc([C@H]3[C@H](CO)N4CCCCN(C(=O)Cc5cccnc5)C[C@@H]34)cc2)cc1	nt	27*	3	-12	0
C/C=C1\NC(=O)[C@H](C)NC(=O)[C@@H](NC(=O)[C@H](Cc2ccc(O)cc2)NC(=O)[C@@H](NC(=O)/C(C)=C/C)C(C)C)[C@@H](C)OC(=O)[C@H](CCCc2ccc(O)cc2)NC(=O)[C@@H](CCC(=O)O)NC1=O	nt	3	22*	1	-3
CCCNC(=O)[C@H]1[C@H](CO)[C@H]2Cn3c(cccc3=O)[C@@H]1N2CCC	nt	nt	nt	5	nt
CCOc1ccc(N2C(=O)NC(=O)/C(=C\c3cc(OC)c(OC)cc3[N+](=O)[O-])C2=O)cc1	-5	nt	nt	nt	9
CC(=O)N1C[C@@H]2C(c3ccccc3)[C@H](C1)N2C (some centres undefined)	nt	nt	nt	-8	nt
COc1ccccc1N1C(=O)NC(=O)/C(=C\c2cnn(-c3ccccc3)c2)C1=O	0	2	1	-7	-8
CN1CCN(C(=O)COc2ccc(N(C)S(=O)(=O)c3ccc(F)cc3)cc2)CC1	23	2	23*	-14	-5
